Among the data in ChEMBL document CHEMBL1158759, “Cytotoxic bisindole alkaloids from a marine sponge Spongosorites sp” (J Nat Prod, 2005) are EC50, MIC and IC50 values, retold here.

Converted amounts (≈) assume the structure as drawn.

One assay has as its system A549. The assay can be described thus: Cytotoxicity against human A549 cells after 48 hrs by SRB assay. In kind it is functional. Conditions: A549, 48 h, read-out: ED50 (the source's name). The essentials:
(§1)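 Cells in exponential growth were seeded at (1-2) × 10^4 per well and grown 24 h. Cells were fixed with cold TCA and stained with 0.4% SRB in 1% acetic acid. Dye was solubilized in 10 mM unbuffered Tris base and A520 read.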
A general note: The SRB assay estimates cell density from bound dye.

For another assay, the system named is SK-OV-3. The assay can be described thus: Cytotoxicity against human SKOV3 cells after 48 hrs by SRB assay. Conditions: SK-OV-3, 48 h, read-out: ED50 (the source's name). Type of assay: functional. Put shortly: as §1
A further assay relates to SK-MEL-2. Kind of assay: Cytotoxicity against human SK-MEL-2 cells after 48 hrs by SRB assay. Conditions: SK-MEL-2, 48 h, read-out: ED50 (the source's name). In kind it is functional. The essentials:
as §1

Another assay deals with XF498. The assay can be described thus: Cytotoxicity against human XF498 cells after 48 hrs by SRB assay. In kind it is functional. Conditions: XF498, 48 h, read-out: ED50 (the source's name). The essentials: as §1
In another assay the test system is HCT-15. The assay can be described thus: Cytotoxicity against human HCT15 cells after 48 hrs by SRB assay. Type of assay: functional. Conditions: HCT-15, 48 h, read-out: ED50 (the source's name). The essentials:
as §1

Assay [1] has as its system Streptococcus pyogenes. Kind of assay: Antibacterial activity against Streptococcus pyogenes 308A. In kind it is functional. Put shortly:
(§2)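 Agar dilution on Mueller Hinton agar holding 17 serial dilutions of sample (final 25 to 0.002 µg/mL), with meropenem and imipenem as standards. Strains were pre-grown 18 h at 37 °C in Fleisch extract broth, with 10% horse serum for some strains.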

Assay [2] relates to Streptococcus pyogenes. Kind of assay: Antibacterial activity against Streptococcus pyogenes 77A. In kind it is functional. Put shortly:
as §2

The test system of the next assay is Enterococcus faecium. Kind of assay: Antibacterial activity against Streptococcus faecium MD 8b. In kind it is functional. The essentials:
as §2

The test system of assay [3] is Staphylococcus aureus. The assay can be described thus: Antibacterial activity against Staphylococcus aureus SG511. In kind it is functional. The essentials: as §2
Assay [4] deals with Staphylococcus aureus. The assay can be described thus: Antibacterial activity against Staphylococcus aureus 285. In kind it is functional. Put shortly: as §2
The next assay has as its system Escherichia coli. Kind of assay: Antibacterial activity against Escherichia coli DC2. Type of assay: functional. The essentials:
as §2

A further assay relates to Pseudomonas aeruginosa. Kind of assay: Antibacterial activity against Pseudomonas aeruginosa 1771M. Type of assay: functional. Put shortly: as §2
In the next assay the test system is Klebsiella oxytoca. The assay can be described thus: Antibacterial activity against Klebsiella oxytoca 1082. In kind it is functional. Put shortly:
as §2

For assay [5], the system named is Staphylococcus aureus. The assay can be described thus: Antibacterial activity against Staphylococcus aureus 503. In kind it is functional. The essentials:
as §2

For another assay, the system named is P388. The assay can be described thus: Cytotoxicity against mouse P388 cells. Type of assay: functional, cell-based.

The term MIC denotes the least concentration at which growth counts as inhibited. Lower therefore signals a more susceptible organism. With `O=C1NC[C@@H](c2c[nH]c3cc(Br)ccc23)N[C@H]1c1c[nH]c2cc(Br)ccc12` (relative stereo) [CIS-3,4-DIHYDROHAMACANTHIN B], the EC50 stood at 3.41 µg/mL (≈ 6.99 µM) with A549; 3.62 µg/mL (≈ 7.42 µM) with SK-OV-3; 3.85 µg/mL (≈ 7.89 µM) in the assay on SK-MEL-2; 3.22 µg/mL (≈ 6.6 µM) in the assay on XF498; 2.83 µg/mL (≈ 5.8 µM) in the assay with HCT-15. For the same compound, the MIC against Streptococcus pyogenes [1] was 12.5 µg/mL (≈ 25.6 µM); in the assay with Streptococcus pyogenes [2], 25 µg/mL (≈ 51.2 µM); in the assay with Enterococcus faecium it was > 25 µg/mL; against Staphylococcus aureus [3] it was 12.5 µg/mL (≈ 25.6 µM); in the assay on Staphylococcus aureus [4], 25 µg/mL (≈ 51.2 µM); against Escherichia coli, 25 µg/mL (≈ 51.2 µM). In addition, the minimum inhibitory concentration (MIC) against Pseudomonas aeruginosa, in the assay with Klebsiella oxytoca and in the assay with Staphylococcus aureus [5] was 25 µg/mL (≈ 51.2 µM) each time.

The IC50 is the midpoint of a concentration-inhibition curve. Lower therefore signals higher potency. For `O=C(c1nc(-c2c[nH]c3cc(Br)ccc23)c[nH]1)c1c[nH]c2cc(O)ccc12` [BROMOTOPSENTIN], the EC50 was > 30 µg/mL with A549; 28.1 µg/mL (≈ 66.8 µM) in the assay with SK-OV-3; 7.02 µg/mL (≈ 16.7 µM) in the assay on SK-MEL-2; 15 µg/mL (≈ 35.6 µM) in the assay with XF498; > 30 µg/mL in the assay on HCT-15. The concentration for half-maximal inhibition (IC50) with P388 turned out to be 7 µg/mL (≈ 16.6 µM).

Regarding `COc1cccc2c1C(=O)c1c(O)c3c(c(O)c1C2=O)C[C@@](O)(C(=O)CO)C[C@@H]3O[C@H]1C[C@H](N)[C@H](O)[C@H](C)O1` [DOXORUBICIN], the EC50 turned out to be 0.01 µg/mL (≈ 0.0184 µM) with A549; 0.03 µg/mL (≈ 0.0552 µM) with SK-OV-3; 0.01 µg/mL (≈ 0.0184 µM) with SK-MEL-2; 0.01 µg/mL (≈ 0.0184 µM) in the assay on XF498; 0.05 µg/mL (≈ 0.092 µM) in the assay with HCT-15.

In the case of `C[C@@H](O)[C@H]1C(=O)N2C(C(=O)O)=C(SCCNC=N)C[C@H]12` [IMIPENEM ANHYDROUS], the MIC with Streptococcus pyogenes [1] came out at 0.004 µg/mL (≈ 0.0134 µM); against Streptococcus pyogenes [2], 0.004 µg/mL (≈ 0.0134 µM); in the assay on Enterococcus faecium, 0.781 µg/mL (≈ 2.61 µM); with Staphylococcus aureus [3], 0.013 µg/mL (≈ 0.0434 µM); in the assay on Staphylococcus aureus [4], 0.013 µg/mL (≈ 0.0434 µM); against Escherichia coli, 0.195 µg/mL (≈ 0.651 µM). Besides, the MIC was determined as 0.098 µg/mL (≈ 0.327 µM) in the assay on Pseudomonas aeruginosa, 0.195 µg/mL (≈ 0.651 µM) in the assay on Klebsiella oxytoca and 0.007 µg/mL (≈ 0.0234 µM) with Staphylococcus aureus [5].

For the compound `C[C@@H](O)[C@H]1C(=O)N2C(C(=O)O)=C(S[C@@H]3CN[C@H](C(=O)N(C)C)C3)[C@H](C)[C@H]12` [MEROPENEM], the MIC against Streptococcus pyogenes [1] was determined as 0.007 µg/mL (≈ 0.0183 µM); in the assay on Streptococcus pyogenes [2] it was 0.007 µg/mL (≈ 0.0183 µM); against Enterococcus faecium, 6.25 µg/mL (≈ 16.3 µM); with Staphylococcus aureus [3], 0.098 µg/mL (≈ 0.256 µM); against Staphylococcus aureus [4], 0.195 µg/mL (≈ 0.509 µM); against Escherichia coli, 0.025 µg/mL (≈ 0.0652 µM). In addition, the figures for the minimal inhibitory concentration (MIC) against Pseudomonas aeruginosa, against Klebsiella oxytoca and against Staphylococcus aureus [5] were 0.098 µg/mL (≈ 0.256 µM), 0.049 µg/mL (≈ 0.128 µM) and 0.049 µg/mL (≈ 0.128 µM), respectively.

In the case of `O=C(c1nc(-c2c[nH]c3ccccc23)c[nH]1)c1c[nH]c2cc(O)ccc12` [TOPSENTIN], the EC50 is > 30 µg/mL with A549; > 30 µg/mL in the assay on SK-OV-3; > 30 µg/mL with SK-MEL-2; > 30 µg/mL in the assay with XF498; 13.3 µg/mL (≈ 38.9 µM) in the assay with HCT-15. In addition, the IC50 with P388 was 2 µg/mL (≈ 5.84 µM).
